Only some compounds are listed: those with a hit (about 2.6% of all), similar ones and a draw of the others.
MITF act = activators of MITF-driven TRPM1 promoter reporter, primary screen, cell-based, SK-MEL-5, luciferase, single point. SK-MEL-5 TRPM1-promoter luciferase, 24 h; % of positive control, neutral wells = 0. activation, % at 12.5 µM. 0.75% of 300,000 active;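 active = mean activation of at least 80% with every replicate also reaching 80%; inconclusive = mean reaches 80% but some replicate falls short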;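 also: 0% = neutral control wells and 100% = parthenolide positive control wells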
esBAF inh = Bmi1 luciferase reporter increase in mESCs, primary screen, esBAF inhibitor project, mouse ES cells, Bmi1 luciferase knock-in, single point; AID 602393, 2012; 2% of 350,000 active; 24 h; 100% = twice the neutral-well signal; reporter increase, % at 12.5 µM; in the data active = activation above about 40%; inconclusive = no clear call, values can overlap the other calls;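 also: 0% = median of the plate's neutral control wells and 100% = double that signal; a rise in the Bmi1 reporter signal indicates esBAF inhibition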
Xi reactivation = activators of inactive X chromosome reactivation, primary screen, imaging, XiGFP fibroblasts, GFP high-content imaging, set 2. 0.055% of 360,000 active. XiGFP mouse fibroblasts, % GFP-positive cells imaging, 3 d; cells co-treated with 5-aza-dC sensitizer; scaled so ellipticine positive control = 100%. activation, % at 7.58 µM;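 active = mean normalized replicate activation at least 10% and every replicate at or above 10%; inconclusive = only one of the two criteria met; inactive = mean below 10% and not all replicates reach 10%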;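 also: 0% = median of on-plate neutral control wells and 100% = ellipticine 6 µM median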
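assay system = SV40-immortalized XiGFP fibroblast cells, line 68-5-11 | buffer or medium = DMEM plus 5-aza-dC sensitizer | doses = single-point pinned compound dosing | times = 3-day compound exposure, then 15 min fixation at room temperature | benchmarks = positive control ellipticine, 6 µM final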
Wnt bcat act = Wnt/beta-catenin pathway activators, primary screen, cell-based, plate reader, single point; 1.2% of 300,000 active; AID 743398, 2014; Wnt/beta-catenin reporter cell assay, activator; activation, % at 9.35 µM; in the data active = activation above about 30%, passing the limit was not always enough; inconclusive = no clear call, values can overlap the other calls;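 also: 0% = neutral control wells and 100% = positive control wells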
Vif inh = HIV Vif self-association inhibitors, primary screen, imaging, HEK293T, single point; inhibition, % at 7.49 µM; AID 602346, 2012; 0.35% of 340,000 active; HEK293T cells, Vif self-association by quenched fluorescence, 24 h; in the data active = inhibition above about 50%, passing the limit was not always enough; inconclusive = no clear call, values can overlap the other calls; inactive = below about 31%
Active calls of the source: *; ? = inconclusive; · = not tested or not shown.

SMILES | MITF act | esBAF inh | Xi reactivation | Wnt bcat act | Vif inh
CCOc1ccc2nc(NC(=O)CSCC(=O)Nc3cc(C)on3)sc2c1 | 103.8* | 4.6 | -0.1 | ? | -5.3
O=C(Nc1sc(-c2ccccc2)cc1C(=O)O)c1ccccc1 | 70.7 | · | 0.0 | 34.5* | 0.8
O=C(Nc1ncccc1O)c1ccc2ccccc2c1 | 3.7 | -43.1 | 0.5 | 62.8* | 5.7
C[C@H]1CN([C@@H](C)CO)C(=O)c2cccc(NC(=O)c3cnccn3)c2O[C@H]1CN(C)S(=O)(=O)c1cccs1 | · | -1.5 | -1.2 | · | ·
COC(=O)C(=CC(=CN(C)C)C=C(C(=O)OC)C(=O)OC)C(=O)OC | 8.2 | -6.2 | 0.1 | 38.2* | 3.4
CC(=O)Nc1ccc(S(=O)(=O)Nc2nc3ccccc3nc2Sc2nncn2C)cc1 | -7.7 | 44.3* | · | 14.5 | 1.4
COc1ccccc1-c1cnc2c(Nc3cccc(OC(F)(F)C(F)F)c3)nccn12 | · | 13.6 | 0.0 | -0.9 | -5.7
COc1ccc(/C(N)=N/OC(=O)c2ccc(C)c([N+](=O)[O-])c2)cc1 | 32.5 | 69.7* | · | · | -19.0
COc1ccc(Nc2oc(-c3ccc(Cl)cc3)nc2C#N)cc1 | 31.0 | 58.2* | · | 13.5 | 6.7
Cc1noc(C)c1NC(=O)Nc1cccc2c1O[C@@H](CN(C)S(C)(=O)=O)[C@H](C)CN([C@@H](C)CO)C2=O | · | -3.7 | 0.0 | · | ·
O=C(Nc1ccccc1)O/N=C/c1ccc(F)cc1 | · | 48.0* | -0.1 | 14.2 | 4.3
COC(=O)c1c(-c2ccc(S(C)(=O)=O)cc2)sc2cc(OC)ccc12 | 58.0 | 44.7* | 0.0 | ? | -3.8
CC(C)NC(=O)Nc1ccc2c(c1)C(=O)N([C@@H](C)CO)C[C@@H](C)[C@@H](CN(C)C(=O)Nc1ccc(F)cc1)O2 | · | -1.8 | -0.3 | · | ·
Nc1ccc(Oc2cc(N)cc(Oc3ccccc3)c2)cc1 | 86.6* | 3.0 | 0.3 | ? | 170.5
O=C(NCCN1CCCC1)[C@@H]1[C@@H](CO)[C@@H]2Cn3c(cccc3=O)[C@H]1N2C(=O)c1ccccc1 | · | -0.6 | 0.1 | · | ·
c1ccc(-n2cnnc2SCc2nc3ccccc3s2)cc1 | · | 36.1 | · | 51.1* | 7.7
O=C(OCCc1cc2ccccc2c(=O)o1)c1cccs1 | 92.9* | 74.6* | 0.1 | -0.2 | 0.1
COc1cccc(-c2noc(-c3ccc4c(c3)OCO4)n2)c1 | 27.8 | · | -0.1 | 42.0* | -6.2
O=C(Nc1ccc(S(=O)(=O)N2CCCC2)cc1)c1cccc(OC(F)F)c1 | 4.3 | 1.0 | 0.0 | -1.0 | 8.3
O=C(Cc1csc(NC(=O)Nc2ccc(Cl)cc2)n1)NCc1cccnc1 | 42.6 | 44.6* | 0.2 | 11.8 | -14.9
Clc1ccsc1-c1ccc2ccccc2n1 | 51.2 | 49.2* | · | 38.9* | -3.9
C[C@H]1CCC(=O)N([C@H](CN=[N+]=[N-])Cc2ccccc2)CC1 | -4.9 | 3.9 | 0.2 | 0.8 | 59.3*
C[C@@H]1C(=O)N[C@@H](c2ccccc2)CC=CC[C@H](C)Oc2ccccc2C(=O)N1C (mixture of isomers) | · | · | -0.1 | · | ·
O=C(CNC(=O)c1cn2ccccc2n1)Nc1ccc(F)c(F)c1 | 77.8 | · | 0.1 | 34.5* | -7.6
Cc1nc(NC(=O)c2ccccc2)sc1-c1csc(N)n1 | -1.7 | 53.1* | · | ? | 3.7
SMILES | MITF act | esBAF inh | Xi reactivation | Wnt bcat act | Vif inh
CCC(=O)N(C)C[C@H]1Oc2cc(C#CCC3CCCC3)ccc2S(=O)(=O)N([C@@H](C)CO)C[C@H]1C | · | -2.2 | -0.1 | · | ·
COC(=O)c1ccc(NCc2c(O)ccc(O)c2Br)cc1Cl | -2.5 | 5.7 | 0.1 | -9.4 | 69.7*
CCC(Oc1ccccc1)C(=O)Nc1nc2ccccc2[nH]1 (stereo not drawn) | 41.2 | 52.9* | · | 6.6 | 3.8
CC(C)NC(=O)Nc1ccc2c(c1)CC(=O)N(C)C[C@@H](C)[C@H](CN(C)C(=O)NC(C)C)O2 | · | · | -0.1 | · | ·
C[C@@H]1CCCCO[C@@H](CN(C)S(C)(=O)=O)[C@H](C)CN([C@H](C)CO)C(=O)c2cc(NC(=O)CCC(F)(F)F)ccc2O1 | · | -19.8 | -0.1 | · | ·
CNC[C@@H]1Oc2ccc(NS(=O)(=O)c3ccccc3)cc2CC(=O)N([C@H](C)CO)C[C@H]1C | · | -3.0 | -0.8 | · | ·
CCC(CO)Oc1cc(NCc2ccc(O)cc2)c2ncn(C(C)C)c2c1 (stereo not drawn) | 10.6 | -3.8 | 0.0 | -1.2 | 2.1
N#CC1CC(c2ccc([N+](=O)[O-])cc2)=NN1c1ccc([N+](=O)[O-])cc1 (stereo not drawn) | 9.0 | -7.1 | 0.4 | -0.2 | 89.0*
COc1cc(C(=O)Nc2ccc3c(c2)ncn3C)cc(OC)c1OC | · | -10.2 | 0.3 | 1.1 | 76.5*
O=C(CCCOc1ccc(Cl)cc1)N1CCCCCC1 | 42.5 | 62.3* | · | · | ·
O=C(c1ccc2ncsc2c1)N1CCN(c2cccc(C(F)(F)F)c2)CC1 | 0.7 | 46.0* | 0.4 | 0.6 | -10.8
CN(C)S(=O)(=O)c1cccc(C(=O)Nc2ccc3c(c2)CCC3)c1 | 47.6 | 10.2 | 0.1 | 24.7 | -13.2
O=C1CCCn2cc(nn2)COC[C@H](Cc2ccccc2)N1 | · | · | 0.1 | · | ·
Cc1ccc(-n2nnc3ccccc3c2=O)cc1C | 86.0* | 8.4 | · | · | ·
Cc1noc(C)c1S(=O)(=O)N(C)C[C@H]1Oc2ccc(NC(=O)CCN3CCOCC3)cc2CC(=O)N([C@@H](C)CO)C[C@H]1C | · | · | 0.0 | · | ·
CN(C)c1nc(C=C(C#N)C#N)c(Cl)n1-c1ccc(F)cc1 | -100.2 | · | 0.3 | -1.4 | 105.4*
COc1ccc(C(=O)N2CCN(c3ccc(C(C)=O)cc3)CC2)cc1S(=O)(=O)N1CCCC1 | -1.5 | 47.7* | 0.1 | 7.4 | -1.8
COc1ccc(OCCOC(=O)c2cccs2)cc1 | · | 49.6* | · | 1.1 | -3.9
CC(=O)Nc1ccc(Cc2ccncc2)cc1 | -0.1 | · | · | · | ·
c1ccc(-c2ccc3sccc3n2)cc1 | 115.5* | · | -0.6 | 48.0* | ·
OCC1OC(n2cnc3c(NCc4ccco4)ncnc32)C(O)C1O (stereo not drawn) | -62.3 | · | 0.6 | -0.6 | 53.8*
Brc1ccccc1-c1nc2c3ccccc3ncn2n1 | 47.7 | 49.3* | 0.3 | 39.3* | -11.4
Clc1cccc(Cl)c1/C=N\Nc1nccs1 | -4.5 | 5.6 | · | · | -13.8
Brc1nc(-c2ccccc2)nc(-c2ccccc2)c1Br | · | -6.6 | 0.0 | 0.3 | 69.5*
Cc1nc(Nc2ccccc2)sc1-c1ccccc1 | 58.0 | · | 0.2 | 43.8* | 3.2
Cc1ccc(-c2cc(-c3ccccc3[N+](=O)[O-])[nH]n2)c(O)c1 | 61.5 | 70.3* | · | 20.9 | -11.8
Cc1nc(N)sc1C(=O)N/N=C/c1ccccc1[N+](=O)[O-] | · | · | 0.1 | 9.0 | -6.5

Bioassay records (PubChem BioAssay)
